Measurements reported in ChEMBL document CHEMBL1157829, “2-imino-thiazolidin-4-one derivatives as potent, orally active S1P1 receptor agonists” (J Med Chem, 2010).
Activity calls are given as the source filed them. The calls are words filed in the database; no cut-off is given here.

Tests used:
[1] = biological target: T1, Sphingosine 1-phosphate receptor 3 (Homo sapiens, UniProt Q99500); experiment: Agonist activity at human recombinant S1P3 receptor expressed in HEK cells by GTPgammaS binding assay; type: functional, HEK293
T1 sequence (Q99500 whole entry): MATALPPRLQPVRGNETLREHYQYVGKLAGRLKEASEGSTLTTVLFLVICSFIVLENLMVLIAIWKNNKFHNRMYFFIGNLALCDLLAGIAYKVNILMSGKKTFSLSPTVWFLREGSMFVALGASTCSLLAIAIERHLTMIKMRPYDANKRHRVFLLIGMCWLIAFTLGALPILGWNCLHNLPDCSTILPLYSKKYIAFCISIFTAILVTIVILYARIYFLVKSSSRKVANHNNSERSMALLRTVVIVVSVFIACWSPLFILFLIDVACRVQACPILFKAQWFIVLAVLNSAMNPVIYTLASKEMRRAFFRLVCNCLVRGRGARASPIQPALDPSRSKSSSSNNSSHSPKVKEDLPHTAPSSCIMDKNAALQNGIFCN
Outline: (§1)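 Membranes from cells expressing recombinant receptor. Buffer: 20 mM Hepes pH 7.4, 100 mM NaCl, 5 mM MgCl2, 0.1% fatty-acid-free BSA, 2.5% DMSO. GDP 1 µM for S1P1, 3 µM for S1P3. Compound preincubated with membranes 30 min at RT, then 50 pM 35S-GTPγS added for 1 h at RT. Bound label collected by filtration and counted. […] Values are geometric means of independent experiments.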

[2] = Intrinsic clearance in Beagle dog liver microsomes at 1 uM by LC-MS/MS analysis measured per mg of protein; type: ADME, Canis lupus familiaris, Microsome
[3] = Volume of distribution at steady state in Wistar rat at 3 mg/kg, po and 0.3 mg/kg, iv; type: ADME, organism-based; details: in vivo, read-out: Vdss
Outline: (§2)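 Male Wistar rats (n = 3) were dosed at 3 mg/kg orally and 0.3 mg/kg intravenously. Plasma pharmacokinetic parameters were derived from these runs.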

[4] = biological target: T2, Sphingosine 1-phosphate receptor 4 (Homo sapiens, UniProt O95977); experiment: Displacement of [33P]S1P from human recombinant S1P4 receptor expressed in CHO cells by scintillation counting; type: cell-based
T2 sequence (O95977 whole entry): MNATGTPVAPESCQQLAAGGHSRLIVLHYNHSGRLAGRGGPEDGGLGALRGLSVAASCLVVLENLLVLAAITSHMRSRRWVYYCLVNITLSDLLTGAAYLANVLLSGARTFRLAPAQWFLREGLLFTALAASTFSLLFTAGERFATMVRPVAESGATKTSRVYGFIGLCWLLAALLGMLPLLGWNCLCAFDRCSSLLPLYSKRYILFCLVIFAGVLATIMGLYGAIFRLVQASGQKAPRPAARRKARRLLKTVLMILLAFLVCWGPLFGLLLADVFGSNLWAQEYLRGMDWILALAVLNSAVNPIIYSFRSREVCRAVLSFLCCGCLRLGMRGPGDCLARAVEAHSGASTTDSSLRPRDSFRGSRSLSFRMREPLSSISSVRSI

[5] = biological target: T3, Sphingosine 1-phosphate receptor 1 (Homo sapiens, UniProt P21453); experiment: Agonist activity at human recombinant S1P1 receptor expressed in CHO cells by GTPgammaS binding assay; type: functional, cell-based
T3 sequence (P21453 whole entry): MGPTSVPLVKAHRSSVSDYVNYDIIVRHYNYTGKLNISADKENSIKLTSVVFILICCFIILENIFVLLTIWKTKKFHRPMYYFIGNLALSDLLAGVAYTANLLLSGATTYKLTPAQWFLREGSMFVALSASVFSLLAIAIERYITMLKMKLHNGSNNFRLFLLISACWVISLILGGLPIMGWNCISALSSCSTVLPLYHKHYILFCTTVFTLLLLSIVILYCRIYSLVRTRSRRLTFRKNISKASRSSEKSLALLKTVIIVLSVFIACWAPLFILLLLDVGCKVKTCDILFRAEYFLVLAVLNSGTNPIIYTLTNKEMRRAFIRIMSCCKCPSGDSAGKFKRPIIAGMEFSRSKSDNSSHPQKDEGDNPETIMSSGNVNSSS

[6] = Bioavailability in Beagle dog at 3 mg/kg, po and 0.3 mg/kg, iv; type: ADME, organism-based, Canis lupus familiaris; details: in vivo
Outline: (§3)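 Fed male beagle dogs (n = 3) were dosed at 3 mg/kg orally and 0.3 mg/kg intravenously. Plasma exposure was measured to derive bioavailability, Cmax, half-life, clearance and Vss.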

[7] = biological target: T3, Sphingosine 1-phosphate receptor 1; experiment: Displacement of [33P]S1P from human recombinant S1P1 receptor expressed in HEK cells by scintillation counting; type: cell-based, HEK293; details: read-out: IC50
Outline: (§4)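 33P-S1P binding to membranes of recombinant receptor-expressing cells. IC50 reported as the geometric mean of independent experiments, with the geometric standard deviation.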

Rattus norvegicus [8] = experiment: Immunomodulatory activity in normotensive Wistar rat assessed as change in circulating lymphocytes count at 10 mg/kg, po after 24 hrs relative to control; type: functional
Outline: (§5)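 Normotensive male Wistar rats were housed on a 12 h light/dark cycle with free chow and water. Compound was dissolved in DMSO and added to 7.5% aqueous gelatin (final 5% DMSO), then given by gavage at 10 mg/kg (n = 6). Vehicle was 95% gelatin (7.5%)/5% DMSO (n = 30). Blood was taken before dosing and at 3, 6 and 24 h and counted by hematology analyzer. Counts are % change from t = 0 h ± SEM.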

[9] = biological target: T4, Sphingosine 1-phosphate receptor 2 (Homo sapiens, UniProt O95136); experiment: Agonist activity at human recombinant S1P2 receptor expressed in HEK cells by GTPgammaS binding assay; type: functional, HEK293
T4 sequence (O95136 whole entry): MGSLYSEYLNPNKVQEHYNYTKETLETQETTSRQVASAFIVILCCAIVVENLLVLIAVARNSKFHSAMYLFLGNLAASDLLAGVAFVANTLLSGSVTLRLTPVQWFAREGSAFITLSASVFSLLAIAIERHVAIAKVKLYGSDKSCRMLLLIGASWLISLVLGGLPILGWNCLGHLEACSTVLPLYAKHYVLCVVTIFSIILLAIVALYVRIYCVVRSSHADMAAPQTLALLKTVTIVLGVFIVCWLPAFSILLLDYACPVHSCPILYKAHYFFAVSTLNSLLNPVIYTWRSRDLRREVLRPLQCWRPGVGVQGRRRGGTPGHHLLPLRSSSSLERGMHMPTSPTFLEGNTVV

[10] = biological target: T5, Sphingosine 1-phosphate receptor 5 (Homo sapiens, UniProt Q9H228); experiment: Displacement of [33P]S1P from human recombinant S1P5 receptor expressed in CHO cells by scintillation counting; type: cell-based
T5 sequence (Q9H228 whole entry): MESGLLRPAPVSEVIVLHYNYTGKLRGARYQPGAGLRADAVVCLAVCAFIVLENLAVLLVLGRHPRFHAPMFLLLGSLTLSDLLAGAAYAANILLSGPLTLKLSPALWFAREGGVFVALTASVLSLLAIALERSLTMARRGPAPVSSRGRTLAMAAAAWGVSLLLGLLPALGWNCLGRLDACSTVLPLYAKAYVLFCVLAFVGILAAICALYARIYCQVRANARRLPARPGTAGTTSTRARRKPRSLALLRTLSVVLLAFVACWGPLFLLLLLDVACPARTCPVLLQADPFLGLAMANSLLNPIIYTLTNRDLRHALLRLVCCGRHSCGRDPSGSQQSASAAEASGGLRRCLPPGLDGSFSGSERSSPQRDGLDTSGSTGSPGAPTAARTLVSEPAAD

[11] = Cmax in Beagle dog at 3 mg/kg, po and 0.3 mg/kg, iv; type: ADME, organism-based, Canis lupus familiaris; details: in vivo; outline: as §3
[12] = biological target: T6, Sphingosine 1-phosphate receptor 4 (Homo sapiens) (UniProt O95977); experiment: Agonist activity at human recombinant S1P4 receptor expressed in CHO cells at 10 uM by GTPgammaS binding assay relative to S1P; type: functional, cell-based
T6 sequence (whole entry): T2 sequence (O95977 whole entry)
Outline: (§6)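 In the same CHO-membrane 35S-GTPγS binding assay with human receptor, maximal activity at 10 uM compound was expressed as a percentage of the effect induced by S1P.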

[13] = Cmax in Wistar rat at 3 mg/kg, po and 0.3 mg/kg, iv; type: ADME, organism-based; details: in vivo; outline: as §2
[14] = Half life in human administered as single ascending dose; type: ADME, organism-based; details: in vivo
Rattus norvegicus [15] = experiment: Immunomodulatory activity in normotensive Wistar rat assessed as change in circulating lymphocytes count at 10 mg/kg, po after 6 hrs relative to control; type: functional; outline: as §5
[16] = biological target: T5, Sphingosine 1-phosphate receptor 5; experiment: Agonist activity at human recombinant S1P5 receptor expressed in CHO cells by GTPgammaS binding assay; type: functional, cell-based
[17] = biological target: T1, Sphingosine 1-phosphate receptor 3; experiment: Agonist activity at human recombinant S1P3 receptor expressed in CHO cells by GTPgammaS binding assay; type: functional, cell-based
Outline: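 Membranes from CHO cells expressing recombinant human receptor. Buffer 20 mM Hepes pH 7.4, 100 mM NaCl, 5 mM MgCl2, 0.1% fatty-acid-free BSA, 2.5% DMSO, GDP (1 uM for S1P1, 3 uM for S1P3), 50 pM 35S-GTPγS. Compound preincubated with membranes 30 min at room temperature, then 1 h with 35S-GTPγS. Reaction filtered and bound label counted. Specific binding is the 10 uM S1P signal minus the no-agonist signal. EC50 is the concentration giving 50% of specific binding; three independent assays.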

[18] = Half life in Wistar rat at 3 mg/kg, po and 0.3 mg/kg, iv; type: ADME, organism-based; details: in vivo; outline: as §2
[19] = biological target: T3, Sphingosine 1-phosphate receptor 1; experiment: Agonist activity at human recombinant S1P1 receptor expressed in HEK cells by GTPgammaS binding assay; type: functional, cell-based, HEK293; outline: as §1
[20] = biological target: T1, Sphingosine 1-phosphate receptor 3; experiment: Displacement of [33P]S1P from human recombinant S1P3 receptor expressed in HEK cells by scintillation counting; type: cell-based, HEK293; details: read-out: IC50; outline: as §4
[21] = Bioavailability in Wistar rat at 3 mg/kg, po and 0.3 mg/kg, iv; type: ADME, organism-based; details: in vivo; outline: as §2
[22] = Volume of distribution at steady state in Beagle dog at 3 mg/kg, po and 0.3 mg/kg, iv; type: ADME, organism-based, Canis lupus familiaris; details: in vivo, read-out: Vdss; outline: as §3
Rattus norvegicus [23] = experiment: Immunomodulatory activity in normotensive Wistar rat assessed as change in circulating lymphocytes count at 10 mg/kg, po after 3 hrs relative to control; type: functional; outline: as §5
Canis familiaris = experiment: Immunomodulatory activity in Beagle dog assessed as decrease in circulating lymphocytes count at 5 mg/kg, po after 24 hrs; type: functional, organism-based; parameters: dose 5 mg/kg; details: Canis lupus familiaris
[24] = biological target: T2, Sphingosine 1-phosphate receptor 4; experiment: Agonist activity at human recombinant S1P4 receptor expressed in CHO cells by GTPgammaS binding assay; type: functional, cell-based
[25] = Intrinsic clearance in Wistar rat liver microsomes at 1 uM by LC-MS/MS analysis measured per mg of protein; type: ADME, Microsome
[26] = Clearance in Beagle dog at 3 mg/kg, po and 0.3 mg/kg, iv; type: ADME, organism-based, Canis lupus familiaris; details: in vivo; outline: as §3
[27] = biological target: T4, Sphingosine 1-phosphate receptor 2; experiment: Displacement of [33P]S1P from human recombinant S1P2 receptor expressed in HEK cells by scintillation counting; type: cell-based, HEK293
[28] = Intrinsic clearance in rat hepatocytes at 1 uM by LC-MS/MS analysis measured per million cells; type: ADME, cell-based, Liver, Hepatocyte
[29] = Half life in Beagle dog at 3 mg/kg, po and 0.3 mg/kg, iv; type: ADME, organism-based, Canis lupus familiaris; details: in vivo; outline: as §3
[30] = Intrinsic clearance in human liver microsomes at 1 uM by LC-MS/MS analysis measured per mg of protein; type: ADME, Microsome
[31] = Intrinsic clearance in Beagle dog hepatocytes at 1 uM by LC-MS/MS analysis measured per million cells; type: ADME, cell-based, Canis lupus familiaris, Liver, Hepatocyte
[32] = biological target: T5, Sphingosine 1-phosphate receptor 5; experiment: Agonist activity at human recombinant S1P5 receptor expressed in CHO cells at 10 uM by GTPgammaS binding assay relative to S1P; type: functional, cell-based; outline: as §6
[33] = Clearance in Wistar rat at 3 mg/kg, po and 0.3 mg/kg, iv; type: ADME, organism-based; details: in vivo; outline: as §2

For `CCC/N=C1\S/C(=C\c2ccc(OC[C@@H](O)CO)c(Cl)c2)C(=O)N1c1ccccc1C`, the EC50 [1] was 105 nM, the microsomal CLint at 1 µM [2] was 7 µL/min/mg and the Vd [3] was 3.3 L/kg. It also gave an IC50 [4] of 1960 nM, an EC50 [5] of 9.1 nM and a bioavailability [6] of 69%. It also gave an IC50 [7] of 6 nM, an Activity (Rattus norvegicus [8]) of -18% and an EC50 [9] greater than 10000 nM. The IC50 [10] was 142 nM, the Cmax [11] was 1360 ng/mL and the Activity [12] was 18%. For the same compound, the Cmax [13] was 409 ng/mL, the half-life [14] was 22 h and the Activity (Rattus norvegicus [15]) was -63%. For the same compound, the EC50 [16] was 59.1 nM, the EC50 [17] was 123 nM and the half-life [18] was 1.3 h. The EC50 [19] was 5.7 nM, the IC50 [20] was 2070 nM and the bioavailability [21] was 35%. For the same compound, the Vd [22] was 0.9 L/kg, the Activity (Rattus norvegicus [23]) was -65% and the Activity (Canis familiaris) was “Active”. For the same compound, the EC50 [24] was 1110 nM, the microsomal CLint at 1 µM [25] was 56 µL/min/mg and the clearance [26] was 1.3 mL/min/kg. It also gave an IC50 [27] greater than 10000 nM, a hepatocyte CLint at 1 µM [28] of 3.7 µL/min/1e6 cells and a half-life [29] of 10 h. For the same compound, the microsomal CLint at 1 µM [30] was 4 µL/min/mg, the hepatocyte CLint at 1 µM [31] was 1 µL/min/1e6 cells and the Activity [32] was 42%. It also gave a clearance [33] of 25 mL/min/kg.
